We go through 10 compounds from ChEMBL document CHEMBL1806446, “Synthesis and evaluation of hermitamides A and B as human voltage-gated sodium channel blockers” (Bioorg Med Chem, 2011).

For one assay, the species on record is Rattus norvegicus. The experiment in a line: Displacement of [3H]batrachotoxin from neurotoxin site 2 of voltage-gated sodium channel in rat forebrain tissue at 10 uM after 60 mins. The gist of the method:
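Rat forebrain membranes (10 mg tissue/well) incubated with [3H]-BTX (30–60 Ci/mmol) in 50 mM HEPES pH 7.4 with 130 mM choline chloride, 37 °C, 60 min; test at 10 μM. Stopped by rapid vacuum filtration onto glass fiber filters; bound radioactivity counted against control and expressed as percent displacement. Aconitine (1 μM) positive control.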
On the technique in general: Loss of bound radioactivity is the signal in a displacement assay; it reports binding, not function.

The target of assay [1] is Sodium channel protein type 2 subunit alpha (Homo sapiens) (UniProt Q99250). The assay can be described thus: Inhibition of human voltage-gated sodium channel 1.2 expressed in HEK293 cells at 1 uM by […]. Format: cell-based. In outline: (§1)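 HEK293 cells stably expressing hNav1.2, grown in DMEM/F12 with 10% FBS and G418 at 37 °C. Whole-cell patch clamp at 20–22 °C with ≥75% series resistance compensation. Currents evoked by a 25 ms step from –60 to +10 mV every 15 s. Compound was diluted from DMSO stock into perfusion, ≤0.1% DMSO final, applied after a 3 min control until steady state. Reported as percent block, mean ± SEM.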

For assay [2] the target is unchanged. The assay can be described thus: Inhibition of human voltage-gated sodium channel 1.2 expressed in human HEK293 cells at 10 uM by […]. It is filed as cell-based. In outline: as §1
For assay [3] the target is unchanged. The experiment in a line: Inhibition of human voltage-gated sodium channel 1.2 expressed in HEK293 cells at 100 nM by […]. It is filed as cell-based. In outline: as §1

Chain of Sodium channel protein type 2 subunit alpha (Homo sapiens) (Q99250 whole entry, looked up, the tested form may be a part): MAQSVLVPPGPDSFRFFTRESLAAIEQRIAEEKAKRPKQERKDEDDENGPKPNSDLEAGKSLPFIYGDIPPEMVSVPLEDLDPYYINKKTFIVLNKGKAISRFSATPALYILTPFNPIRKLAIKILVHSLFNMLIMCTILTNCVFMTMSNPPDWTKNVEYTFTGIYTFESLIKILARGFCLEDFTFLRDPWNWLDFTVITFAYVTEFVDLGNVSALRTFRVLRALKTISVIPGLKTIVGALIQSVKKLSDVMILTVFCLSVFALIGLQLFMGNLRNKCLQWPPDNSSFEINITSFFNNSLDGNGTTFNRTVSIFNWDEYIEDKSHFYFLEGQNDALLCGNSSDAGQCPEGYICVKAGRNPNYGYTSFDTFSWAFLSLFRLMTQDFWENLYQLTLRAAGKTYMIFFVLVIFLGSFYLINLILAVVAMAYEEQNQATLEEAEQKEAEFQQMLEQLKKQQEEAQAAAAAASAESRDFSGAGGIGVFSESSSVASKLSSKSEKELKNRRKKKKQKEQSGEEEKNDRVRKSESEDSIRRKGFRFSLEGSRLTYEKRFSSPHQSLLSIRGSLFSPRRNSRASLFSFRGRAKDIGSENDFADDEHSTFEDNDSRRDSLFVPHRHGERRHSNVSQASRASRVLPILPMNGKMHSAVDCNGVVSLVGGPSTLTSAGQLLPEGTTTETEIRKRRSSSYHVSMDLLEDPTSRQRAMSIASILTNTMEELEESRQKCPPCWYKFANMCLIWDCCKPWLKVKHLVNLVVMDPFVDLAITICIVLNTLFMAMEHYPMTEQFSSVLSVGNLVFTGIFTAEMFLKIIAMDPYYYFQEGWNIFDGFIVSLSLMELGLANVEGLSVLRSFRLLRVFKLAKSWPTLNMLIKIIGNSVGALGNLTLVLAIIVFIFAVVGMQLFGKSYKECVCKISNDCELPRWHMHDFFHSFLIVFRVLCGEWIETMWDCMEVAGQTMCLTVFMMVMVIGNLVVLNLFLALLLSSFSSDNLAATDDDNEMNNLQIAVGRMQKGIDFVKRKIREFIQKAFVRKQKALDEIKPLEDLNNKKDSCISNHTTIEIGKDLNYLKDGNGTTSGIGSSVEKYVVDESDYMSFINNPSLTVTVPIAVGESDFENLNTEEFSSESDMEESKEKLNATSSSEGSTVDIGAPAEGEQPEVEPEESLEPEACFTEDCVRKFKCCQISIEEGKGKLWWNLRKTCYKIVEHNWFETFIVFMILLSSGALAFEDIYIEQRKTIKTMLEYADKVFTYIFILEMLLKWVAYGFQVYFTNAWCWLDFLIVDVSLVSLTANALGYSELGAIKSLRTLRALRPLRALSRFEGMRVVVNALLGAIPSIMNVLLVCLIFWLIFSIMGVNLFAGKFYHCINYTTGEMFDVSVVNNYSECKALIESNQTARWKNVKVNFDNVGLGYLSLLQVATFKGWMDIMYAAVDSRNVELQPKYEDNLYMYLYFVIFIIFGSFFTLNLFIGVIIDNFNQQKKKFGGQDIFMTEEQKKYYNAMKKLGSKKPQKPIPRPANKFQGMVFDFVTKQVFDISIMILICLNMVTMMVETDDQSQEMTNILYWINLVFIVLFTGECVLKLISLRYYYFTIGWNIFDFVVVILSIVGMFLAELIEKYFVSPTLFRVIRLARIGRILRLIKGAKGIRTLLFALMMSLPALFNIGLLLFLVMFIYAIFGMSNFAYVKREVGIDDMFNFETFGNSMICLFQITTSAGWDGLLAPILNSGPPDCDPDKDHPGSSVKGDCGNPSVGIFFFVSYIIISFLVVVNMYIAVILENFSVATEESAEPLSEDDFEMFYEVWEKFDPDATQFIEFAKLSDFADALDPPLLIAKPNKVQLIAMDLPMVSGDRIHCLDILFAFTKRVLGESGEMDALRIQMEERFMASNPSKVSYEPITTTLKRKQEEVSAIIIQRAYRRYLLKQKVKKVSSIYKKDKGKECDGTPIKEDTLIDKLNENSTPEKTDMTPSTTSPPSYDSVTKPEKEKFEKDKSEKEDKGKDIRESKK

The compound `CCCCCCCC(C/C=C/CCC(=O)NCCc1c[nH]c2ccccc12)OC` (racemic) had an Activity in the assay filed under Rattus norvegicus of 36%. Also, the inhibition (in general, the relative decrease from the control value, in per cent) in assay [1] turned out to be 88.4%; in assay [2] it was 100%; in assay [3], 24.3%.

In the assay listed under Rattus norvegicus, `CCCCCCC[C@H](C/C=C/CCC(=O)NCCc1c[nH]c2ccccc12)OC` displayed an Activity of 20.3%. Also, the inhibition in assay [1] worked out at 80.7%; in assay [3] it was 28.8%.

For the compound `CCCCCCC[C@@H](C/C=C/CCC(=O)NCCc1c[nH]c2ccccc12)OC`, the Activity in the assay listed under Rattus norvegicus worked out at 29%. Moreover, the inhibition in assay [1] amounted to 87.8%; in assay [2], 100%; in assay [3], 17.2%.

`CCCCCCC[C@@H](C/C=C/CCC(=O)O)OC` showed an Activity in the assay filed under Rattus norvegicus of 7.77%.

Turning to `CCCCCCC[C@H](C/C=C/CCC(=O)NCCc1ccccc1)OC`, in the assay filed under Rattus norvegicus, the Activity was found to be 13.8%. Besides, the inhibition was 58.7% in assay [1] and under 10% in assay [3].

In the assay listed under Rattus norvegicus, `CCCCCCCC(C/C=C/CCC(=O)O)OC` (racemic) yielded an Activity of 7.35%.

In turn, `CCCCCCCC(C/C=C/CCC(=O)NCCc1ccccc1)OC` (racemic) came in with an Activity in the assay filed under Rattus norvegicus of 15.7%. The inhibition in assay [1] was 49.7%; in assay [2], 90.2%; in assay [3] it was under 10%.

In the assay filed under Rattus norvegicus, `CCCCCCC[C@H](C/C=C/CCC(=O)O)OC` had an Activity of 11.9%.

In turn, `O=C1NC(=O)C(c2ccccc2)(c2ccccc2)N1` yielded an Activity in the assay filed under Rattus norvegicus of 19.8%. The inhibition was under 10% in assay [1] and 10% in assay [2].

Turning to `CCCCCCC[C@@H](C/C=C/CCC(=O)NCCc1ccccc1)OC`, in the assay listed under Rattus norvegicus, the Activity came to 15.9%. In addition, the results for the inhibition in assay [1], in assay [2] and in assay [3] were 74.4%, 94.4% and 15.5%, respectively.
